# Assay results as given in PubChem BioAssay AID463079 (The Scripps Research Institute Molecular Screening Center, 2010).
# Screen size: about 330,000 compounds; about 2,000 (0.61%) were called active. The sample holds actives, similar compounds and a random draw of the others, so the mix is not that of the screen. A number with no mark means an inactive call.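 Rule for the calls: active = inhibition above that plate's mean sample inhibition plus 3 SD (cut at about 26% in these data); inactive = the rest.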
# Experiment: nonselective Gq signaling inhibition in CHO cells – cell-based, fluorescence, Fluo-8 calcium dye, counter-screen for OX1R antagonist project, primary screen (AID 463079);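 note: 0% = ATP-challenged DMSO wells and 100% = DMSO wells without ATP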
# Settings: parental CHO-K1, ATP-induced calcium, Fluo-8 fluorescence; at 5.6 µM; hits give high values
# In short: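 Assay system – parental CHO cells · Reagent – ATP stimulus · Detection – intracellular calcium via Fluo-8 no-wash fluorescent dye · Evaluation – percent inhibition of ATP-evoked calcium rise, normalized to controls · Controls – ATP wells versus no-ATP DMSO wells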
row,Structure (SMILES),inhibition
1,Cc1oc2c(F)c(F)c(F)c(F)c2c1S(=O)(=O)Nc1cccc(C(F)(F)F)c1,42.3% (active)
2,CCC(=O)N1CCN(c2ccccc2NC(=O)COc2cccc(C)c2C)CC1,-26.9%
3,Cc1cc(C(=O)NC2CC(C)(C)Cc3c2cnn3-c2ccccc2)n[nH]1 (stereo unspecified),-10.2%
4,O=S(=O)(c1cccc(Cn2nnc(-c3ccc(F)cc3)n2)c1)N1CCOCC1,41.7% (active)
5,CN(C)c1ccc(/C=C2\NC(=S)N(Cc3ccccc3)C2=O)cc1,70.7% (active)
6,COC(=O)CNC(=O)c1ccc(OC2CCN(C(=O)C3CC3)CC2)cc1,2.53%
7,CC(=O)c1c(C)oc2ccc(NS(=O)(=O)c3ccccc3)cc12,-0.19%
8,CCCOc1ccc(Cc2c(O)nc(N)[nH]c2=O)cc1C,-2.86%
9,Cc1cccc(C)c1NC(=O)CNC(=O)c1c(C)nn(-c2ccccc2)c1C,9.7%
10,Nc1ncnc2c1ncn2[C@@H]1O[C@H](CNS(=O)(=O)c2ccc(-c3ccno3)s2)[C@@H](O)[C@H]1O,-2.72%
11,CCOC(=O)CSc1nnc(CNc2ccc(F)cc2)o1,7.59%
12,Cn1c(Cc2cccc3ccccc23)nnc1SCC(=O)N1CCN(c2cccc(Cl)c2)CC1,-6.75%
13,CCC(=O)Nc1ccc(C(=O)CSc2nnc(CNc3ccc(Cl)cc3)o2)cc1OC,39.8% (active)
14,CCC(C(=O)Nc1ccc2c(c1)OCCO2)c1ccccc1 (stereo unspecified),-14.5%
15,CCc1ccc(CN(C)C(=O)CCc2nnc(-c3ccc(-c4ccccc4)cc3)o2)nc1,2.52%
16,Cc1nn(C(C)C(=O)N2CCOCC2)c(=O)c2nn(-c3ccccc3)c(C)c12 (stereo unspecified),-7.21%
17,CCOC(=O)c1c(CN2CCOCC2)n(-c2ccccc2)c2ccc(O)cc12,-10.2%
18,CC(C)=CCN1CCN(CCCc2ccccc2)CC1CCO (stereo unspecified),-8.88%
19,CC(=O)Nc1ccccc1Sc1ccc2c3c(cccc13)C(=O)N(c1ccc(C)cc1)C2=O,-4.4%
20,FC(F)(F)C1CCCN(c2nsc3ccccc23)C1 (stereo unspecified),51.7% (active)
21,Cc1cccc(NC(=O)c2cccnc2Cl)n1,1.32%
22,CN(C)c1ccc(C=C2C(=O)OC3(CCCC3)OC2=O)cc1,-4.66%
23,CC(C)Sc1nnc([C@H](Cc2ccccc2)NC(=O)OC(C)(C)C)o1,-15.8%

row,Structure (SMILES),inhibition
1,C=CCOC(=O)C1=C[C@H](c2ccc(Br)cc2)C[C@H](OCCCCO)O1,-16.9%
2,Cc1ccccc1OCC(=O)Nc1ccc2c(c1)ncn2C,17.8%
3,CCn1nccc1C(=O)Nc1ccc(Cl)c(Cl)c1,-8.3%
4,O=C(c1ccc(Br)o1)N1CCN(CCOc2ccccc2)CC1,-7.03%
5,Cc1ccc(O)c(NC(=S)NC(=O)COc2ccc(Br)cc2)c1,58.4% (active)
6,CCCc1ccc(-c2c(C)sc(NC(=O)c3ccnn3C)c2C#N)cc1,37% (active)
7,Cc1cccc(-n2c(Cc3cc(=O)[nH]c(=O)[nH]3)nnc2SCC(=O)Nc2cccc(C(F)(F)F)c2)c1,-7.28%
8,COc1ccc(NS(=O)(=O)c2ccc(NC(=S)NC(=O)CC(C)C)cc2)cc1,44.3% (active)
9,COc1ccc(NS(=O)(=O)c2ccc(C(=O)Nc3c(C)n(C)n(-c4ccccc4)c3=O)cc2)cc1,-3.65%
10,COc1ccc(CCNC(=O)COc2ccc3c(c2)OCO3)cc1,-4.78%
11,CCC(=C/c1sc2ccc3ccccc3c2[n+]1C)/C=C1\Sc2ccc3ccccc3c2N1C,79.9% (active)
12,COC(=O)Cn1c(=NC(=O)c2cc(OC)c(OC)c(OC)c2)sc2cc(OC)ccc21,-4.35%
13,COCCCNc1nc2c(-c3cccc(C)c3)nnn2c2ccc(Cl)cc12,-27.9%
14,CCOCc1nnc(NC(=O)CCS(=O)(=O)Cc2ccccc2)s1,3.73%
15,CCCOC(=O)c1[nH]c2c(c1C)C(=O)CC(c1cccs1)C2 (stereo unspecified),-21.6%
16,Cc1c(Cl)cccc1NC(=S)N(Cc1ccccc1)Cc1cccnc1,-0.95%
17,COc1ccc(N2CCN(c3ccc([N+](=O)[O-])cc3Cl)CC2)cc1,12%
18,CCCC(C(=O)n1nc(C)cc1C)C(NS(=O)(=O)c1ccc(C)cc1)c1ccccc1 (stereo unspecified),40.6% (active)
19,COc1ccc(CCNC(=O)CN(C)S(=O)(=O)c2ccc3nc(C)sc3c2)cc1OC,-5.92%
20,CCCCCCCCCCOC(=O)Cn1c(COc2ccc(C)cc2)[n+](C)c2ccccc21,78.8% (active)
21,COc1cc(CC(=O)Nc2nc(-c3ccc(F)c(F)c3)cs2)cc(OC)c1OC,50.5% (active)
22,Cc1ccc(S(=O)(=O)NC(=O)Nc2nc(-c3ccc(F)c(F)c3)cs2)cc1,13.3%
23,COc1ccc(NC(=O)CSCc2ccc([N+](=O)[O-])cc2)cc1OC,-6.67%

row,Structure (SMILES),inhibition
1,CCN(CC)C(=O)[C@H]1C[C@H](CC(=O)NCC23CC4CC(CC(C4)C2)C3)C(=O)N2CCc3c([nH]c4cc(CCC(=O)N(C)C)ccc34)[C@]12C,-25.6%
2,COc1ccc(NC(=O)CC2C(=O)OCC3CCCCN32)cc1Cl (stereo unspecified),-17.2%
3,COc1ccc(C(=O)Nc2cc(S(=O)(=O)N3CCCC3)ccc2Cl)cc1,-15.8%
4,Cc1cc2oc(=O)cc(-c3ccccc3)c2c(C)c1-c1ccc(OC(F)(F)F)cc1,-24%
5,Cc1nc(CNS(=O)(=O)c2ccc(Oc3ccccc3)cc2)cs1,44.4% (active)
6,COc1ccc(-c2nnc(SCC(=O)c3ccc4c(c3)OCCO4)o2)cc1,-4.45%
7,CC(C)CNC(=O)C(=O)Nc1ccc(N(C)C)cc1,-6.25%
8,O=C(NCCc1ccc(Cl)cc1Cl)c1cc([N+](=O)[O-])c[nH]c1=O,26.2% (active)
9,O=S(=O)(NC1CC2CCC1C2)c1ccc(Cl)cc1 (stereo unspecified),-7.07%
10,O=C(O)CN(Cc1ccco1)S(=O)(=O)c1ccccc1,-6.05%
11,CC(C)(C)c1ccc(/C=C/C(=O)Nc2ncccn2)cc1,-20.1%
12,CCCCSc1nnc2c(n1)OC=Nc1ccccc1-2,-1.35%
13,O=C(Cc1ccc(Cl)cc1)NC(=S)Nc1ccccc1O,39% (active)
14,Cc1ccc(S(=O)(=O)N2CCN(c3ncnc4ccccc34)CC2)cc1,0.84%
15,Cc1ccc(S(=O)(=O)N(Cc2cc3ccccc3[nH]c2=O)CC2CCCO2)cc1 (stereo unspecified),-27.8%
16,COc1ccccc1N1CCN(C(=O)CSc2ncnc3c2cnn3-c2ccc(C)c(C)c2)CC1,-14.4%
17,CN(C(=O)CN(CCO)CC(=O)N(C)C(C)(C)Cc1ccccc1)C(C)(C)Cc1ccccc1,52.8% (active)
18,COc1ccc(CC(NC(C)=O)C(=O)NC2CCN(C(=O)Nc3ccc(C#N)cc3)CC2)cc1OC (stereo unspecified),-6.58%
19,Cc1ccc(-n2[nH]c(C)c(/C=N/NC(=O)c3cccc([N+](=O)[O-])c3)c2=O)cc1C,-2.1%
20,CC1CCN(C(NC(=O)c2ccco2)C(=O)c2ccccc2)CC1 (stereo unspecified),-6.97%
21,COc1ccc(-c2cnc(SCCNC(=O)c3ccc4c(c3)OCO4)[nH]2)cc1,-9.72%
22,O=C(Nc1cccc(Br)c1)c1ccc2snnc2c1,17.8%
23,Cc1ccc(S(=O)(=O)Nc2ccc(F)c(S(=O)(=O)N3CCOCC3)c2)cc1,-18.4%

row,Structure (SMILES),inhibition
1,COc1cc(C(=O)N2CCN(C/C=C/c3ccccc3)CC2)cc(OC)c1C,-10.8%
2,CC(C)(C)n1cnnc1Sc1ccc([N+](=O)[O-])cn1,-10.8%
3,Cc1cc(N2C(=O)C(O)=C(C(=O)c3ccc(C)o3)C2c2ccc(OCc3ccccc3)cc2)no1 (stereo unspecified),-17.5%
4,CCOc1cc(N2CCOCC2)c(OCC)cc1NC(=O)C1=NN(c2cccc(C)c2)C(=O)CC1,-30.7%
5,CCn1ccnc1CN(C)C(=O)c1cc(COc2ccc(-n3cncn3)cc2)on1,-9.68%
6,CC1(C)Cc2c(cnn2-c2cccc(F)c2)C(NC(=O)c2cc[n+]([O-])cc2)C1 (stereo unspecified),-5.88%
7,Cc1ccc2cccc(O)c2[n+]1[O-],-4.21%
8,CNC(=O)NC(=O)CSc1nnc(-c2ccc(F)cc2)n1CC1CCCO1 (stereo unspecified),-7.71%
9,COc1cccc(CC(=O)Nc2nc(-c3ccc(OC)c(OC)c3)cs2)c1,50.6% (active)
10,COCCN(C(=O)CCC(=O)Nc1nccs1)C(C(=O)NCCC(C)C)c1ccc(F)cc1 (stereo unspecified),-13%
11,CN(CC(=O)Nc1cccc(F)c1)CC(=O)Nc1cccc([N+](=O)[O-])c1,-2.05%
12,CCCCn1c(SCC(=O)N2CCC(C(=O)OCC)CC2)nc2cc(S(N)(=O)=O)ccc21,-21.9%
13,CC(C(=O)c1ccc(-c2ccccc2)cc1)[n+]1cccc(Br)c1 (stereo unspecified),-2.14%
14,CC(C)c1nnc(NC(=O)COC(=O)/C=C/c2ccc([N+](=O)[O-])cc2)s1,-9.22%
15,CC(OC(=O)/C=C/c1ccccc1)C(=O)Nc1ccc(C(N)=O)cc1 (stereo unspecified),-8.76%
16,Cc1ccc(NC(=O)c2sccc2C)cc1[N+](=O)[O-],-13%
17,Cc1cccc(NC(=S)NCCc2ccc(F)cc2)c1C,-8.34%
18,CCS(=O)(=O)c1ccc(O)c(NC(=O)COc2ccc(Cl)cc2)c1,-4.26%
19,Fc1ccc2[nH]c3c(N4CCSCC4)ncnc3c2c1,58.3% (active)
20,CCc1ccccc1NC(=O)c1ccc2c(c1)CCN2S(C)(=O)=O,-12.5%
21,CC1(C)C=Cc2c(ccc3c2OC[C@@H](c2ccc(O)cc2O)C3)O1,94.3% (active)
22,Cc1cccn2c(=O)c(/C=C(\C#N)C(N)=O)c(N3CCCCCC3)nc12,-34.3%
